According to ChEMBL document CHEMBL2401709 (J Med Chem, 2013):
pIC50: −log10 of the molar value. One block for each molecule: values may come before it. Calls of active or inactive are those of the source. The rule behind the calls is not given here.

Experiments:
HeLa = assay: Cytotoxicity against human HeLa cells assessed as growth inhibition after 72 hrs by calcein AM staining-based fluoroscence assay; format: functional, cell-based
G-361 [1] = assay: Induction of apoptosis in human G361 cells assessed as caspase 3/7 activation using Ac-DEVD-AMC as substrate at 300 nM after 24 hrs by fluorimetry assay; format: functional, cell-based
K562 = assay: Cytotoxicity against human K562 cells assessed as growth inhibition after 72 hrs by calcein AM staining-based fluoroscence assay; format: functional, cell-based; details: K562, 72 h
G-361 [2] = assay: Induction of apoptosis in human G361 cells assessed as induction of PARP-1 clevage at 80 nM after 24 hrs by immunoblotting analysis; format: functional, cell-based
How it was run: (§1)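 Treated G361 cells harvested into Laemmli sample buffer. Proteins resolved by SDS-PAGE and blotted to nitrocellulose. Membranes blocked, probed overnight with specific primary antibodies, then peroxidase-conjugated secondaries. ECL detection by CCD camera. Actin served as loading control.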

G-361 [3] = assay: Induction of apoptosis in human G361 cells assessed as increase of caspase 3/7 activation using Ac-DEVD-AMC as substrate at 20 to 1280 nM after 24 hrs by fluorimetry assay; format: functional, cell-based
[4] = molecular target: T1, Cyclin-dependent kinase 1 (Homo sapiens, UniProt P06493); assay: Inhibition of CDK1 in human G361 cells sensitized with nocodazole assessed as PP1alpha phosphorylation at Thr320 at 640 nM after 4 hrs by immunoblotting analysis; format: cell-based; details: G-361
T1 sequence (P06493 whole entry, looked up): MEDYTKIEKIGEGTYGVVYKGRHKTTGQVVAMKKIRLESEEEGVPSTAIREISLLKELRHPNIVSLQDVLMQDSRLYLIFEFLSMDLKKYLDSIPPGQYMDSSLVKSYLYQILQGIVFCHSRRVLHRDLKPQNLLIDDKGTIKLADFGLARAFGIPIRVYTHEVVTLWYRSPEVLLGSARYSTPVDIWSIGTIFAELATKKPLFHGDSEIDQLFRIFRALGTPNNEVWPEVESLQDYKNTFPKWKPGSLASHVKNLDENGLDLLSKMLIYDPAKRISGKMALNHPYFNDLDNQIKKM
How it was run: (§2)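 G361 cells arrested in mitosis with nocodazole, then dosed with compound. Lysates in Laemmli buffer were immunoblotted on nitrocellulose with antibodies to phospho-PP1α (T320) and phospho-NPM (T199). Peroxidase secondaries with ECL detection.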

G-361 [5] = assay: Induction of apoptosis in human G361 cells assessed as dephosphorylation of retinoblastoma protein at Ser612 at 640 nM up to 1 hr by immunoblotting analysis; format: functional, cell-based; how it was run: as §1
G-361 [6] = assay: Induction of apoptosis in human G361 cells assessed as induction of PARP-1 clevage at 640 nM after 16 hrs by immunoblotting analysis; format: functional, cell-based; how it was run: as §1
G-361 [7] = assay: Induction of apoptosis in human G361 cells assessed as dephosphorylation of retinoblastoma protein at Ser780 at 640 nM up to 1 hr by immunoblotting analysis; format: functional, cell-based; how it was run: as §1
G-361 [8] = assay: Induction of apoptosis in human G361 cells assessed as reduction of RNA polymerase 2 level at 640 nM after 16 hrs by immunoblotting analysis; format: functional, cell-based; how it was run: as §1
CDK7/Cyclin H/MNAT1 = CDK7/Cyclin H/MNAT1 (Homo sapiens, UniProt P50613); assay: Inhibition of CDK7/Cyclin-H/MAT 1 (unknown origin) using (YSPTSPS)2KK peptide as substrate; format: protein-complex assay
CDK7/Cyclin H/MNAT1, sequence (P51946 whole entry): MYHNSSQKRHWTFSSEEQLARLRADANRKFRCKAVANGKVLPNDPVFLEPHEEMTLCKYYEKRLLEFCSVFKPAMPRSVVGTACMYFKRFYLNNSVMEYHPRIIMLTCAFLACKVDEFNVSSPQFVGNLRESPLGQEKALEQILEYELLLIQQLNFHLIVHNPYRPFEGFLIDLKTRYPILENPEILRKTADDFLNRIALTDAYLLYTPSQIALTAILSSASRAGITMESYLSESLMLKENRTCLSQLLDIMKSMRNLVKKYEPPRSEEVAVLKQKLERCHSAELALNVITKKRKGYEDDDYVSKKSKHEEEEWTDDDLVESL
CDK7/Cyclin H/MNAT1, sequence (P50613 whole entry): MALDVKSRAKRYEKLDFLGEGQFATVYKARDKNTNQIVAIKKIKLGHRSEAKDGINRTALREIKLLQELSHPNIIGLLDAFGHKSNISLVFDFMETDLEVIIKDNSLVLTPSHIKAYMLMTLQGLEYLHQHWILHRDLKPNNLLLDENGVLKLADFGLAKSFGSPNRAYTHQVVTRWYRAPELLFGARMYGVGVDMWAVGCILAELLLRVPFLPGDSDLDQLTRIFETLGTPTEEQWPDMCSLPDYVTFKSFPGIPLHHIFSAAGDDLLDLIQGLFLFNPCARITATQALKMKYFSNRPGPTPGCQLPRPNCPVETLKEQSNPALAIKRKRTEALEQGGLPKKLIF
CDK7/Cyclin H/MNAT1, sequence (P51948 whole entry, further chain): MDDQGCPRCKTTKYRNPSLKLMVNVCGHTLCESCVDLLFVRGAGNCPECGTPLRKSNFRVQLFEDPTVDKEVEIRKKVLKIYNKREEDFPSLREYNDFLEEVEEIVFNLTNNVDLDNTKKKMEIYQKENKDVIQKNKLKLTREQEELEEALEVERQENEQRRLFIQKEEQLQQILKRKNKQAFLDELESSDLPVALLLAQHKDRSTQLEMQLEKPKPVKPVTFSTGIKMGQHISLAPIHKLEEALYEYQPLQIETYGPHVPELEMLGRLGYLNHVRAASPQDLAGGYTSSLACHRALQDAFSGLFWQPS
How it was run: (§3)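 CDK5/p35, CDK7/cyclin H/MAT1 and CDK9/cyclin T1 in 10 μL reactions with 0.05 μCi [γ-33P]ATP. CDK5 used 1 mg/mL histone H1 with 0.15 μM ATP. CDK7 and CDK9 used (YSPTSPS)2KK with 1.5 μM ATP. Stopped with H3PO4, spotted on P-81, washed. IC50 from dose-response curves.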

G-361 [9] = assay: Induction of apoptosis in human G361 cells assessed as induction of PARP-1 clevage at 300 nM after 24 hrs by immunoblotting analysis; format: functional, cell-based; how it was run: as §1
G-361 [10] = assay: Induction of apoptosis in human G361 cells assessed as decrease in Mcl-1 at 640 nM up to 2 hrs by immunoblotting analysis; format: functional, cell-based; how it was run: as §1
G-361 [11] = assay: Induction of apoptosis in human G361 cells assessed as reduction of retinoblastoma protein level at 640 nM after 16 hrs by immunoblotting analysis; format: functional, cell-based; how it was run: as §1
G-361 [12] = assay: Induction of apoptosis in human G361 cells assessed as induction of caspase-7 clevage at 300 nM after 24 hrs by immunoblotting analysis; format: functional, cell-based; how it was run: as §1
CDK2/CDK4 (Homo sapiens) = CDK2/CDK4 (Homo sapiens) (UniProt P11802+P24941); assay: Inhibition of CDK2/4-mediated retinoblastoma protein phosphorylation at ser780 in human G361 cells at 300 nM after 24 hrs by immunoblotting analysis; format: cell-based; details: G-361; how it was run: as §1
[13] = molecular target: Cyclin-dependent kinase 7 (Homo sapiens) (UniProt P50613); assay: Inhibition of CDK7 in human G361 cells assessed as reduction of phosphorylation of CDK1 at T161 by immunoblotting analysis; format: cell-based; details: G-361; how it was run: as §1
Cyclin-dependent kinase 7 (Homo sapiens), sequence (P50613 whole entry): as the sequence (P50613 whole entry) above

MCF7 = assay: Cytotoxicity against human MCF7 cells assessed as growth inhibition after 72 hrs by calcein AM staining-based fluoroscence assay; format: functional, cell-based; details: MCF7, 72 h
G-361 [14] = assay: Induction of apoptosis in human G361 cells assessed as induction of caspase-3 clevage at 300 nM after 24 hrs by immunoblotting analysis; format: functional, cell-based; how it was run: as §1
[15] = molecular target: Cyclin-dependent kinase 9 (Homo sapiens) (UniProt P50750); assay: Inhibition of CDK9-mediated RNA polymerase 2 phosphorylation at ser2 in human G361 cells at 300 nM after 24 hrs by immunoblotting analysis; format: cell-based; details: G-361; how it was run: as §1
Cyclin-dependent kinase 9 (Homo sapiens), sequence (P50750 whole entry): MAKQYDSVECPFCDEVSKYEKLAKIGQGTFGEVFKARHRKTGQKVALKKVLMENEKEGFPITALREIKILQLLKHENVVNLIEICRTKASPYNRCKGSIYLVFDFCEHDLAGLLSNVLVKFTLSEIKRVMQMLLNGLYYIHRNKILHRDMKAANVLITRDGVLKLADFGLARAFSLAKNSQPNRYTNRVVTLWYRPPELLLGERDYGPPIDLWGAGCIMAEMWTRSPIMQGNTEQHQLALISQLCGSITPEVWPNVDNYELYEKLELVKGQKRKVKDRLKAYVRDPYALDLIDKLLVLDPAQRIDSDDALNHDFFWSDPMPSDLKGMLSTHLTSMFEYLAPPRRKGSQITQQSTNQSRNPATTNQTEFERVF

[16] = molecular target: T1, Cyclin-dependent kinase 1; assay: Inhibition of CDK1 in human G361 cells sensitized with nocodazole assessed as PP1alpha phosphorylation at Thr320 at 640 nM after 8 hrs by immunoblotting analysis; format: cell-based; details: G-361; how it was run: as §2
HOS = assay: Cytotoxicity against human HOS cells assessed as growth inhibition after 72 hrs by calcein AM staining-based fluoroscence assay; format: functional, cell-based
G-361 [17] = assay: Induction of apoptosis in human G361 cells assessed as decrease in Mcl-1 protein level at 300 nM after 24 hrs by immunoblotting analysis; format: functional, cell-based; how it was run: as §1
G-361 [18] = assay: Induction of apoptosis in human G361 cells assessed as dephosphorylation of RNA polymerase 2 at Ser2 at 640 nM up to 1 hr by immunoblotting analysis; format: functional, cell-based; how it was run: as §1
G-361 [19] = assay: Induction of apoptosis in human G361 cells assessed as decrease in Mcl-1 at 300 nM after 24 hrs by immunoblotting analysis; format: functional, cell-based; how it was run: as §1
CDK9/cyclin T1 = CDK9/cyclin T1 (Homo sapiens, UniProt P50750); assay: Inhibition of CDK9/Cyclin T1 (unknown origin) using (YSPTSPS)2KK peptide as substrate; format: protein-complex assay; how it was run: as §3
CDK9/cyclin T1, sequence (O60563 whole entry): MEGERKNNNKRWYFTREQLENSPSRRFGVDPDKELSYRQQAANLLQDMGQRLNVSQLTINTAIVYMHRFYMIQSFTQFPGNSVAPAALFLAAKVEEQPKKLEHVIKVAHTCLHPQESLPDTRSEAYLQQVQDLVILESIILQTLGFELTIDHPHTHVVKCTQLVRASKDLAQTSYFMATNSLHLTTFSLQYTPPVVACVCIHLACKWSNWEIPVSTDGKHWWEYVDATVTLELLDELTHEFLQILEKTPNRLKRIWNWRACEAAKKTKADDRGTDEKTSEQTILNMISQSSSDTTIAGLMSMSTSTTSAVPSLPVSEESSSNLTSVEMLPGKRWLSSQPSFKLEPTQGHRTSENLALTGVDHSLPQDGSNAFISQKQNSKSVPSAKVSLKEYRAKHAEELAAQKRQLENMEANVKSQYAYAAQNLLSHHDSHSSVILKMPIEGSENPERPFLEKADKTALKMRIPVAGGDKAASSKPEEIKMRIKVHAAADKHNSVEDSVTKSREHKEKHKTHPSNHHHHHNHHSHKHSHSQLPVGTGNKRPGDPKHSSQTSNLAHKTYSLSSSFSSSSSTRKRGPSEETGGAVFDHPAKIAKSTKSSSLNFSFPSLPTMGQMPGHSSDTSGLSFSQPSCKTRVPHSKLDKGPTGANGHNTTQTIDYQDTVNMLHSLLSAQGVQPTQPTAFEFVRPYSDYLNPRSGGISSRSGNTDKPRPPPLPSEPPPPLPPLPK
CDK9/cyclin T1, sequence (P50750 whole entry): as the sequence (P50750 whole entry) above

G-361 [20] = assay: Induction of apoptosis in human G361 cells assessed as increase of activated caspase 3/7 level using Ac-DEVD-AMC as substrate at 20 to 1280 nM after 24 hrs by fluorimetry assay
G-361 [21] = assay: Induction of apoptosis in human G361 cells assessed as dephosphorylation of RNA polymerase 2 at Ser5 at 640 nM up to 1 hr by immunoblotting analysis; format: functional, cell-based; how it was run: as §1
[22] = molecular target: Cyclin-dependent kinase 5/CDK5 activator 1 (Homo sapiens, UniProt Q00535); assay: Inhibition of CDK5/p35 (unknown origin) using histone H1 as substrate; format: protein-complex assay; how it was run: as §3
Cyclin-dependent kinase 5/CDK5 activator 1, sequence (Q00535 whole entry): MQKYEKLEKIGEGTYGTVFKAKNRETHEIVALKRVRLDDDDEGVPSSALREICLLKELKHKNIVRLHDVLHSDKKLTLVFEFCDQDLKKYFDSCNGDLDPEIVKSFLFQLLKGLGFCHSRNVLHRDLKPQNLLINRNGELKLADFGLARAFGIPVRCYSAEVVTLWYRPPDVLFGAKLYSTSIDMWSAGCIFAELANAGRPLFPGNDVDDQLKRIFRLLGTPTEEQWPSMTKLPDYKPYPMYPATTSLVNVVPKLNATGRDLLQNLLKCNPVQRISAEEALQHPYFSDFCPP
Cyclin-dependent kinase 5/CDK5 activator 1, sequence (Q15078 whole entry, further chain): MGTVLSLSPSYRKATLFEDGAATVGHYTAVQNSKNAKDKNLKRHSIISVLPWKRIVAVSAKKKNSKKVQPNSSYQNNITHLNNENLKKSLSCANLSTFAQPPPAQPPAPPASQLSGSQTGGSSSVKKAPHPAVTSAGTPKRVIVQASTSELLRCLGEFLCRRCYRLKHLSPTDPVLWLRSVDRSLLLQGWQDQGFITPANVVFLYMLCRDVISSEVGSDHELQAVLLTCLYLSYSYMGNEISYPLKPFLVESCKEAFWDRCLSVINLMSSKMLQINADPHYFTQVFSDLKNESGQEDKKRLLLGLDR

[23] = molecular target: Cyclin-dependent kinase 7 (Homo sapiens) (UniProt P50613); assay: Inhibition of CDK7 in human G361 cells assessed as reduction of phosphorylation of CDK2 at T160 by immunoblotting analysis; format: cell-based; details: G-361; how it was run: as §1
G-361 [24] = assay: Induction of apoptosis in human G361 cells assessed as decrease in Mcl-1 after 24 hrs by immunoblotting analysis; format: functional, cell-based; how it was run: as §1
HCT-116 = assay: Cytotoxicity against human HCT116 cells assessed as growth inhibition after 72 hrs by calcein AM staining-based fluoroscence assay; format: functional, cell-based; details: HCT-116, 72 h
G-361 [25] = assay: Induction of apoptosis in human G361 cells assessed as increase in p53 after 24 hrs by immunoblotting analysis; format: functional, cell-based; how it was run: as §1
[26] = molecular target: Cyclin-dependent kinase 2/cyclin E1 (Homo sapiens, UniProt P24941); assay: Inhibition of human recombinant CDK2/Cyclin E expressed in baculovirus infected sf9 cells using histone H1 as substrate
G-361 [27] = assay: Induction of apoptosis in human G361 cells assessed as caspase 9 activation using Ac-DEHD-AMC as substrate at 300 nM after 24 hrs by fluorimetry assay; format: functional, cell-based; details: in the assay text read “Ac-LEHD-AMC” for “Ac-DEHD-AMC”
How it was run: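 G361 lysates were made in CHAPS extraction buffer, pH 7.4, clarified at 10000g, and protein-equalized. They were incubated 24 h with 100 μM Ac-LEHD-AMC in 100 mM HEPES pH 7.5, 0.5 mM EDTA, 20% glycerol, 5 mM DTT. AMC fluorescence read at 355/460 nm (ex/em).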

[28] = molecular target: Cyclin-dependent kinase 2 (Homo sapiens) (UniProt P24941); assay: Inhibition of CDK2 in human G361 cells sensitized with nocodazole assessed as NPM phosphorylation at Thr199 at 640 nM after 4 hrs by immunoblotting analysis; format: cell-based; details: G-361; how it was run: as §2
G-361 [29] = assay: Induction of apoptosis in human G361 cells assessed as caspase 3/7 activation at 640 nM after 16 hrs by Ac-DEVD-AMC-based fluorimetry assay; format: functional, cell-based
[30] = molecular target: Cyclin-dependent kinase 2/cyclin E1 (Homo sapiens) (UniProt P24864+P24941); assay: Ratio of roscovitine IC50 to compound IC50 for human recombinant CDK2/Cyclin E; format: protein-complex assay
G-361 [31] = assay: Cytotoxicity against human G361 cells assessed as growth inhibition after 72 hrs by calcein AM staining-based fluoroscence assay; format: functional, cell-based; details: G-361, 72 h
G-361 [32] = assay: Induction of apoptosis in human G361 cells assessed as induction of caspase-9 clevage at 300 nM after 24 hrs by immunoblotting analysis; format: functional, cell-based; how it was run: as §1

pIC50 (CDK7/Cyclin H/MNAT1): 6.51
inhibition (CDK2/CDK4 (Homo sapiens)): Active
inhibition [13]: Active
Inhibition of RNA polymerase II Ser2 phosphorylation (qualitative) [15]: Active
pIC50 (CDK9/cyclin T1): 7.96
pIC50 [22]: 7.73
inhibition [23]: Active
pIC50 [26]: 8.15
Ratio IC50 [30]: 20
SMILES: NC1CCC(Nc2nc(NCc3ccc(-c4ccccc4O)nc3)c3ncn(C4CCCC4)c3n2)CC1 (stereo not drawn)
pIC50 (HeLa): 7.80
Activity (G-361 [1]): Active
pIC50 (K562): 7.80
Activity (G-361 [2]): Active
Activity (G-361 [3]): Active
inhibition [4]: Active
Activity (G-361 [5]): Active
Activity (G-361 [6]): Active
Activity (G-361 [7]): Active
Activity (G-361 [8]): Active
Activity (G-361 [9]): Active
Activity (G-361 [10]): Active
Activity (G-361 [11]): Active
Activity (G-361 [12]): Active
pIC50 (MCF7): 7.74
Activity (G-361 [14]): Active
inhibition [16]: Active
pIC50 (HOS): 7.85
Activity (G-361 [17]): Active
Activity (G-361 [18]): Active
Activity (G-361 [19]): Active
Activity (G-361 [20]): Active
Activity (G-361 [21]): Active
Activity (G-361 [24]): Dose-dependent effect
pIC50 (HCT-116): 7.46
Activity (G-361 [25]): Dose-dependent effect
Activity (G-361 [27]): Active
inhibition [28]: Active
Activity (G-361 [29]): Active
pIC50 (G-361 [31]): 7.62
Activity (G-361 [32]): Active

inhibition (CDK2/CDK4 (Homo sapiens)): Active
Inhibition of RNA polymerase II Ser2 phosphorylation (qualitative) [15]: Active
pIC50 [26]: 8.40
Ratio IC50 [30]: 20
SMILES: NC1CCC(Nc2nc(NCc3ccc(-c4cccs4)nc3)c3ncn(C4CCCC4)c3n2)CC1 (stereo not drawn)
pIC50 (HeLa): 7.40
Activity (G-361 [1]): Active
pIC50 (K562): 7.00
Activity (G-361 [9]): Active
Activity (G-361 [12]): Active
pIC50 (MCF7): 7.04
Activity (G-361 [14]): Active
pIC50 (HOS): 7.49
Activity (G-361 [17]): Active
Activity (G-361 [19]): Active
pIC50 (HCT-116): 7.01
Activity (G-361 [27]): Active
pIC50 (G-361 [31]): 6.82
Activity (G-361 [32]): Active
